Data set [1] can be described thus: Cytotoxicity against African green monkey Vero cells assessed as growth inhibition after 48 hrs. The data set is classed as cell-based. As to conditions: chlorocebus sabaeus, read-out: TC50. The procedure, abridged: (§1)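 Vero or MDCK cells (2.5 × 10^4/well) were seeded for 24 h, then exposed to graded compound concentrations. After 48 h at 37 °C and 5% CO2, cytotoxicity was scored by CPE. TC50 was calculated by Reed and Muench analysis.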

The subject of data set [2] is Influenza A virus. Put plainly: Antiviral activity against Influenza A virus A/95-359 infected in MDCK cells assessed as inhibition of virus-induced cytopathic effect. Type of data set: functional, cell-based. As to conditions: A/95-359, MDCK. The procedure, abridged: (§2)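 MDCK cells (2.5 × 10^4/well) seeded 24 h, PBS-washed, infected with influenza A/95-359 at 100 TCID50 for 2 h, then exposed to graded compound concentrations until control CPE reached 4+. IC50 = minimal concentration inhibiting 50% of CPE (Reed and Muench); triplicate, at least three separate experiments. […] SI = TC50/IC50.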

The nature of data set [3]: Selectivity index, ratio of TC50 for MDCK cells to IC50 for Influenza A virus (A/95-359) infected in MDCK cells. The data set is classed as toxicity, cell-based. The following applies: dog, read-out: Selectivity Index. Put shortly: as §2
Data set [4] in a line: Selectivity index, ratio of TC50 for African green monkey Vero cells to IC50 for Coxsackievirus B3 infected in African green monkey Vero cells. The following applies: read-out: Selectivity Index. The data set is classed as toxicity. Put shortly: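 Vero monolayers infected with 100 TCID50 Coxsackie B3 virus, 2 h adsorption at 37 °C, PBS-washed, then held in MEM plus 2% FBS at 37 °C with graded compound concentrations. […] SI = TC50/IC50.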

Data set [5] can be described thus: Cytotoxicity against MDCK cells assessed as growth inhibition after 48 hrs. The data set is classed as cell-based, Canis lupus familiaris. The following applies: dog, read-out: TC50. Put shortly:
as §1

The test system of data set [6] is Human alphaherpesvirus 1. As to the kind of experiment: Antiviral activity against Herpes simplex virus-1 F VR 733 infected in African green monkey Vero cells assessed as inhibition of virus-induced cytopathic effect. The data set is classed as functional. The following applies: Human alphaherpesvirus 1, Strain F ATCC VR 733, Vero. Put shortly: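 Vero cells (2.5 × 10^4/well) were seeded for 24 h, then the medium was removed. Cells were infected with HSV-1 at 100 TCID50 for 2 h, then given graded compound concentrations. Incubation continued until control CPE reached 4+. Runs were in triplicate, repeated at least three times. IC50 is the minimal concentration inhibiting 50% of CPE, by Reed and Muench.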

The subject of data set [7] is Coxsackievirus B3. Put plainly: Antiviral activity against Coxsackievirus B3 infected in African green monkey Vero cells assessed as inhibition of virus-induced cytopathic effect. Type of data set: functional. As to conditions: Enterovirus B. The procedure, abridged:
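Vero monolayers were infected with Cox B3 at 100 TCID50 and allowed 2 h adsorption at 37 °C. They were then washed with PBS and kept at 37 °C in MEM with 2% FBS, with or without graded concentrations of test compounds. Read-out was CPE.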
On the technique in general: Damage to the host cells serves as the signal in cytopathic effect assays.

A short description of data set [8]: Selectivity index, ratio of TC50 for African green monkey Vero cells to IC50 for Herpes simplex virus-1 F VR 733 infected in African green monkey Vero cells. The data set is classed as toxicity. As to conditions: read-out: Selectivity Index. Put shortly:
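Vero cells (2.5 × 10^4/well) seeded 24 h, medium removed, infected with HSV-1 at 100 TCID50 for 2 h, then graded compound concentrations added until control CPE reached 4+. IC50 = minimal concentration inhibiting 50% CPE (Reed and Muench); triplicate, at least three separate experiments. […] SI = TC50/IC50.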

A value given as a limit tells only on which side of the number the result lay.

By IC50 is commonly meant the concentration that gives 50% inhibition.

On to `C[C@H](CC[C@H](O)C(C)(C)O)[C@H]1CC[C@@]2(C(=O)O)[C@@H]3CCC4=C(CC[C@@H](O)C4(C)C)C[C@H]3CC[C@]12C`, for which the CC50 at 48 h was 48.1 to 57.7 µM in data set [1] and 19.3 µM in data set [5]. In addition, the IC50 in data set [2] worked out at 4.8 µM; in data set [6] it was 11.1 µM; in data set [7] it was 4.8 µM. Besides, the selectivity ratio in data set [3] stood at 4; in data set [4], 10; in data set [8] it was 5.2.

In the case of `C[C@H](CCC(=O)C(C)(C)O)[C@H]1CC[C@@]2(C(=O)O)[C@@H]3CCC4=C(CC[C@@H](O)C4(C)C)C[C@H]3CC[C@]12C`, the CC50 at 48 h is 16 µM in data set [1] and 6.4 µM in data set [5]. Further, the IC50 in data set [2] is 2.1 µM; in data set [6], 3.7 µM; in data set [7], 2.1 µM. For the same compound, the selectivity ratio in data set [3] is 3; in data set [4], 7.6; in data set [8], 4.3.

Turning to `C[C@H](CCC(=O)C(C)(C)O)[C@H]1CC[C@@]2(C(=O)O)[C@@H]3CCC4=C(CC[C@@H](O[C@@H]5O[C@H](CO)[C@@H](O)[C@H](O)[C@H]5O)C4(C)C)C[C@H]3CC[C@]12C`, the CC50 at 48 h in data set [1] turned out to be 23.1 µM; in data set [5] it was 33.3 µM. For the same compound, the IC50 in data set [2] is > 11.1 µM; in data set [6] it was 11.1 µM; in data set [7] it was 11.1 µM. Besides, the selectivity ratio in data set [4] and in data set [8] was 2.1 in each case.

On to `C[C@H](CC[C@H](O)C(C)(C)O)[C@H]1CC[C@@]2(C(=O)O)C3=C(CC[C@]12C)[C@@]1(C)CC[C@@H](O)C(C)(C)[C@@H]1CC3`, for which the CC50 at 48 h in data set [1] was 16 to 19.3 µM; in data set [5] it was 16 µM. The IC50 in data set [2] turned out to be 3.7 µM; in data set [6] it was 2.1 µM; in data set [7], 4.8 µM. Further, the selectivity ratio in data set [3] stood at 4.3; in data set [4] it was 4; in data set [8], 7.6.

Consider `CC(=O)OC[C@H]1O[C@@H](O[C@@H]2CC[C@]3(C)C4=C(CC[C@H]3C2(C)C)[C@]2(C(=O)O)CC[C@H]([C@H](C)CC[C@H](O)C(C)(C)O)[C@@]2(C)CC4)[C@H](O)[C@@H](O)[C@@H]1O`, for which the CC50 at 48 h in data set [1] and in data set [5] was 19.3 µM in each case. Moreover, the IC50 in data set [2] is 11.1 µM; in data set [6], 6.4 µM; in data set [7], 11.1 µM. Further, the selectivity ratio in data set [3] came to 1.7; in data set [4], 1.7; in data set [8], 3.

For `NC(=O)c1ncn([C@@H]2O[C@H](CO)[C@@H](O)[C@H]2O)n1` [RIBAVIRIN], the IC50 in data set [2] turned out to be 1.3 µM; in data set [7] it was 292 µM. For the same compound, the results for the selectivity ratio in data set [3] and in data set [4] were 895 and 6.8, respectively. In data set [5], the CC50 at 48 h came out at 1160 µM.

Source of the values: ChEMBL document CHEMBL3994572, “Antiviral Triterpenes from the Twigs and Leaves of Lyonia ovalifolia” (J Nat Prod, 2016).
